Source: ChEMBL document CHEMBL3091291, “Synthesis and pharmacological characterization of benzenesulfonamides as dual species inhibitors of human and murine mPGES-1” (Bioorg Med Chem, 2013)
Activity calls are given as the source filed them. The calls are words filed in the database; no cut-off is given here.

Columns and labels:
[1] = biological target: T1, Prostaglandin G/H synthase 2 (Homo sapiens) (UniProt P35354); assay: Inhibition of recombinant human COX2 using […] at 10 uM by LC-MS/MS analysis
T1 sequence (whole entry): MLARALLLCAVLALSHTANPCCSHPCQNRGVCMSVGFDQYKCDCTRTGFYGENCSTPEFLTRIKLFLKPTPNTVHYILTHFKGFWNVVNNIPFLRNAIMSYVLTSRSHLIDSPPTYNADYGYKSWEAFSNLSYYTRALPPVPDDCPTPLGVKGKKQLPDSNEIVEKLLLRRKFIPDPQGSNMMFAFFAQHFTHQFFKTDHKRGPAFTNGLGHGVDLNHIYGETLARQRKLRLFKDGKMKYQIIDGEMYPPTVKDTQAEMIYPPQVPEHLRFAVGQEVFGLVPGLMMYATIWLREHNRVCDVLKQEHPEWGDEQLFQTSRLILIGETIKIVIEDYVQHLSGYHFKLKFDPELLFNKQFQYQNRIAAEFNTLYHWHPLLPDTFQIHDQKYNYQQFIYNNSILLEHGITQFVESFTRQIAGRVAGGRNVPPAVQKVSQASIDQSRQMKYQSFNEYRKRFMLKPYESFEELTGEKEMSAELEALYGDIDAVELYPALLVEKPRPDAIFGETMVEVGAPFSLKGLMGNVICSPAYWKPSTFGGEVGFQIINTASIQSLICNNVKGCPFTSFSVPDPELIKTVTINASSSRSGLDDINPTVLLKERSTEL
Outline: (§1)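 Ovine COX-1 and recombinant human COX-2 tested directly with a commercial COX inhibitor screening kit, following the manufacturer's protocol. COX-derived PGH₂ reduced with SnCl₂; the resulting PGE₂, PGD₂ and PGF₂a diluted in MeOH, spiked with deuterated internal standards and quantified by SPE and LC–MS/MS.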

[2] = biological target: T2, Prostaglandin E synthase (Homo sapiens) (UniProt O14684); assay: Inhibition of mPGES-1 in human HeLa cells using PGH2 as substrate assessed as inhibition of IL-1beta/TNFalpha-stimulated PGE2 production at 5 uM preincubated for 30 mins followed by substrate addition measured after 1 min by LC-MS/MS analysis; type: cell-based
T2 sequence (whole entry): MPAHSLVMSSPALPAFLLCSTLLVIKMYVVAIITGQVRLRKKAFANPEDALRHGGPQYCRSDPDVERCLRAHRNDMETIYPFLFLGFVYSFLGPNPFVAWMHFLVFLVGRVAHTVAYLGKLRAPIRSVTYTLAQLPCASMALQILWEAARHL
Outline: (§2)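 Microsomal fraction from HeLa, NIH-3T3 or RAW 264.7 cells, obtained by sonication and ultracentrifugation, resuspended in 0.1 M KPi pH 7.4 with 2.5 mM reduced GSH. Protein at 0.15 mg/mL (HeLa, NIH) or 0.3 mg/mL (RAW) incubated with compound 30 min on ice. Reaction started with 20 µM PGH₂, stopped after 1 min with FeCl₂/citric acid. PGE₂ quantified by SPE and LC–MS/MS. IC50 from four-parameter logistic fit of increasing concentrations.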

[3] = biological target: T1, Prostaglandin G/H synthase 2 (Homo sapiens); assay: Inhibition of LPS-stimulated COX2 in human whole blood assessed as reduction in PGE2 production by measuring remaining activity at 100 uM preincubated for 15 mins followed by LPS addition measured after 24 hrs by LC-MS/MS analysis
Outline: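 Heparinized human whole blood (500 µL) mixed with compound in DMSO, with acetylsalicylic acid added to block COX-1, held 15 min at 37 °C, then stimulated with LPS in autologous plasma to induce COX-2/mPGES-1. After 24 h at 37 °C, samples chilled 5 min on ice; plasma collected, prostaglandins extracted and measured by LC–MS/MS. Remaining activity given relative to vehicle control.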

[4] = biological target: T2, Prostaglandin E synthase (Homo sapiens); assay: Inhibition of mPGES-1 in human HeLa cells using PGH2 as substrate assessed as inhibition of IL-1beta/TNFalpha-stimulated PGE2 production at 100 uM after 24 hrs by LC-MS/MS analysis; type: cell-based
Outline: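 HeLa cells (2 × 10⁴ per well) grown 24 h at 37 °C, then given fresh medium with 1 ng/mL IL-1b + 5 ng/mL TNFa (or PBS for unstimulated control) plus compound (1, 10 or 100 µM) or DMSO for 24 h at 37 °C. Supernatant mixed with H₃PO₄, EDTA and deuterated internal standards; PGE₂ measured by SPE and LC–MS/MS.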

[5] = biological target: T3, Prostaglandin E synthase (Homo sapiens, UniProt O14684); assay: Inhibition of mPGES-1 in human HeLa cells using PGH2 as substrate assessed as inhibition of IL-1beta/TNFalpha-stimulated PGE2 production preincubated for 30 mins followed by substrate addition measured after 1 min by LC-MS/MS analysis; type: cell-based; outline: as §2
T3 sequence (O14684 whole entry): T2 sequence (whole entry)

[6] = biological target: Prostaglandin G/H synthase 1 (Homo sapiens) (UniProt P23219); assay: Inhibition of COX1 in human whole blood assessed as reduction in TXB2 production by measuring remaining activity at 100 uM after 1 hr by LC-MS/MS analysis
Chain of Prostaglandin G/H synthase 1 (Homo sapiens) (P23219 whole entry): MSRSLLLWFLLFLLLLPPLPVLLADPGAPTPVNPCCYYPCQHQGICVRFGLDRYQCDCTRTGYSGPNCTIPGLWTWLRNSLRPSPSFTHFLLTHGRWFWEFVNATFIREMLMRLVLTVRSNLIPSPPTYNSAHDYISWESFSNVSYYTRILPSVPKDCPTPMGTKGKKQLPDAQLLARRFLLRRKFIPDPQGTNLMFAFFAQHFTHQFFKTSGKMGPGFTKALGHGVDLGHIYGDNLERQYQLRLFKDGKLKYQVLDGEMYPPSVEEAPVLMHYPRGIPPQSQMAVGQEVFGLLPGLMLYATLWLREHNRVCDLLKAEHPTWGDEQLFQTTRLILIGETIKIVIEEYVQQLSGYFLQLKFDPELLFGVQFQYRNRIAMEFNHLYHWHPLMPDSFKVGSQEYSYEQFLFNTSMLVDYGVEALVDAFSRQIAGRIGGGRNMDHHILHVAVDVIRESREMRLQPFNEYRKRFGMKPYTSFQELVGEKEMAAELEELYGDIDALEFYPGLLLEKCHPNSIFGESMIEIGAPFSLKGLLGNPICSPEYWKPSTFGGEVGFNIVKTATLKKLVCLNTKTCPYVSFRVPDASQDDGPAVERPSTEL

[7] = biological target: T4, Prostaglandin G/H synthase 1 (Ovis aries) (UniProt P05979); assay: Inhibition of ovine COX1 using […] at 10 uM by LC-MS/MS analysis; outline: as §1
T4 sequence (whole entry): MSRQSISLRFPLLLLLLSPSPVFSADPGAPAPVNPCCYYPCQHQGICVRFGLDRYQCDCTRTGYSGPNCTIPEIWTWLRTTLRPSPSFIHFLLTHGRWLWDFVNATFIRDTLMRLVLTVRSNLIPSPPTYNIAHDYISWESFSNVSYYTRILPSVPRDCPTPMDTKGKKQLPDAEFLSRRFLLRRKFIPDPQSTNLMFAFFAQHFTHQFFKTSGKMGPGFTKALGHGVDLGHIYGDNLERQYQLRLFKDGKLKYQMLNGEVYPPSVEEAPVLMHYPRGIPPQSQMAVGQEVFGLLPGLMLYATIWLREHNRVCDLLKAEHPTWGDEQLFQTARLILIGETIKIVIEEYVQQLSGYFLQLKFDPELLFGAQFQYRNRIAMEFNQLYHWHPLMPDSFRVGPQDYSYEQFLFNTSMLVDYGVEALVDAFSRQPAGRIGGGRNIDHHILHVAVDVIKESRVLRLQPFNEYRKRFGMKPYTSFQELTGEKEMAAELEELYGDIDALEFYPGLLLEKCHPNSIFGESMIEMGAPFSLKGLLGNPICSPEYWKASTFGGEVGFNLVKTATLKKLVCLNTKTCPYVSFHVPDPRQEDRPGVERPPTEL

[8] = biological target: T5, Prostaglandin E synthase (Mus musculus) (UniProt Q9JM51); assay: Inhibition of mPGES-1 in mouse RAW264.7 cells using PGH2 as substrate assessed as inhibition of LPS-stimulated PGE2 production at 5 uM preincubated for 30 mins followed by substrate addition measured after 1 min by LC-MS/MS analysis; type: cell-based; outline: as §2
T5 sequence (whole entry): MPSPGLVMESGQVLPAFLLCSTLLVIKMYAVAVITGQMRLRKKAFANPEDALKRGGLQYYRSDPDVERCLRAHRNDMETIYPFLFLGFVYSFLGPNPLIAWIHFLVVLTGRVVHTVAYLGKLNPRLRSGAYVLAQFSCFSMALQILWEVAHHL

COc1ccc(CN(CC2CCCCC2)S(=O)(=O)c2ccc(C(=O)O)cc2)cc1
inhibition [1]: 18.5% | inhibition [2]: 67.9% | Activity [3]: 39% | inhibition [4]: Active | IC50 [5]: 10.2 µM | Activity [6]: 83.6% | inhibition [7]: 10.3%

COc1ccc(CN(Cc2ccccc2)S(=O)(=O)c2ccc(C(=O)O)cc2)cc1
inhibition [1]: < 0% | inhibition [8]: 29.8% | inhibition [2]: 39.9% | Activity [3]: 74.4% | inhibition [4]: Active | IC50 [5]: 13.8 µM | Activity [6]: 90% | inhibition [7]: < 0%

O=C(O)c1ccc(S(=O)(=O)N(Cc2ccccc2)Cc2ccc(Oc3ccccc3)cc2)cc1
inhibition [1]: 3.1% | inhibition [8]: 71.4% | inhibition [2]: 90% | Activity [3]: 88.7% | inhibition [4]: Active | IC50 [5]: 1 µM | Activity [6]: 92.4% | inhibition [7]: 0.3%

O=C(O)c1ccc(S(=O)(=O)N(Cc2ccccc2)Cc2ccc(Nc3ccccc3)cc2)cc1
inhibition [1]: 12.9% | inhibition [2]: 78.5% | Activity [3]: 61.2% | inhibition [4]: Active | IC50 [5]: 7.2 µM | Activity [6]: 110% | inhibition [7]: < 0%

O=C(O)c1ccc(S(=O)(=O)N(Cc2ccccc2)c2ccc(Oc3ccccc3)cc2)cc1
inhibition [1]: < 0% | inhibition [8]: 74.7% | inhibition [2]: 79.8% | Activity [3]: 66.8% | inhibition [4]: Active | IC50 [5]: 1.7 µM | Activity [6]: 85.2% | inhibition [7]: 12.4%
